Results from ChEMBL document CHEMBL1773040, “Briarane diterpenes diminish COX-2 expression in human colon adenocarcinoma cells” (2011).
Calls of active or inactive are those of the source. The calls are words filed in the database; no cut-off is given here.

Tests used:
[1] = test system: Caco-2; assay: Cytotoxicity against human Caco2 cells assessed as decrease in cell viability at 5 to 30 uM after 24 hrs by trypan blue exclusion assay; assay type: functional, cell-based
How it was run: (§1)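 Caco-2 cells kept in MEM with 10% heat-inactivated FBS, penicillin G and streptomycin at 37 C, 5% CO2. Compounds given from a 5 mg/mL DMSO stock; exponentially growing cells seeded in complete medium with compound for 24 h. Floating and adherent cells pooled, mixed with 0.4% trypan blue, and stained/unstained cells counted by hemacytometer. Each experiment run three times.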

[2] = test system: Caco-2; assay: Cytotoxicity against human Caco2 cells assessed as decrease in cell viability at 20 uM after 24 hrs by trypan blue exclusion assay; assay type: functional; how it was run: as §1
[3] = test system: Caco-2; assay: Decrease in PMA-induced COX-2 mRNA expression in human Caco2 cells at 10 to 15 uM after 24 hrs by PCR analysis; assay type: functional, cell-based
[4] = test system: RAW264.7; assay: Decrease in PMA-induced COX-2 mRNA expression in mouse RAW264.7 cells at 5 to 15 uM after 24 hrs by PCR analysis; assay type: functional, cell-based
How it was run: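 RAW 264.7 monolayers stimulated with PMA and co-incubated with compound (0–15 μM) for 24 h. Total RNA isolated; equal RNA amounts reverse-transcribed to cDNA. COX-2 fragments amplified by PCR: 94 C 3 min, then 35 cycles of 94 C 30 s, 56 C 1 min, 78 C 30 s. GAPDH served as reference.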

[5] = test system: Caco-2; assay: Cytotoxicity against human Caco2 cells assessed as decrease in cell viability at 30 uM after 24 hrs by trypan blue exclusion assay; assay type: functional; how it was run: as §1
[6] = test system: Caco-2; assay: Decrease in PMA-induced COX-2 mRNA expression in human Caco2 cells at 5 to 15 uM after 24 hrs by PCR analysis; assay type: functional, cell-based
[7] = test system: Caco-2; assay: Cytotoxicity against human Caco2 cells assessed as decrease in cell viability at 15 uM after 24 hrs by trypan blue exclusion assay; assay type: functional; how it was run: as §1

| Structure (SMILES) | Activity [1] | Activity [2] | Activity [3] | Activity [4] | Activity [5] | Activity [6] | Activity [7] |
| --- | --- | --- | --- | --- | --- | --- | --- |
| CCCCCC(=O)O[C@@H]1C[C@H](O)[C@@]2(C)C=C[C@@H](OC(C)=O)[C@@](C)(O)[C@@H]2[C@H](OC(C)=O)[C@]23O[C@@]2(C)C(=O)O[C@H]3/C=C\1C [BRIALALEPOLIDE B] | Dose-dependent effect | 50% | Active | Active | – | – | – |
| CC(=O)O[C@@H]1C[C@H](O)[C@@]2(C)C=C[C@@H](OC(C)=O)[C@@](C)(O)[C@@H]2[C@H](OC(C)=O)[C@]23O[C@@]2(C)C(=O)O[C@H]3/C=C\1C [BRIALALEPOLIDE A] | Dose-dependent effect | – | – | inactive | 50% | inactive | – |
| CCCCCCCC(=O)O[C@@H]1C[C@H](O)[C@@]2(C)C=C[C@@H](OC(C)=O)[C@@](C)(O)[C@@H]2[C@H](OC(C)=O)[C@]23O[C@@]2(C)C(=O)O[C@H]3/C=C\1C [BRIALALEPOLIDE C] | Dose-dependent effect | – | Active | Active | 75% | – | 50% |
